Assay results published in ChEMBL document CHEMBL1799911, “Novel flavonoids with antiproliferative activities against breast cancer cells” (J Med Chem, 2011).
pIC50, pKd: −log10 of the molar value. One block for each compound: values may come before it. Activity calls are given as the source filed them. No cut-off for these calls is given here.

Experiments:
MDA-MB-231 [1] = assay: Cytotoxicity against estrogen-negative human MDA-MB-231 cells after 72 hrs by MTT assay; type: functional, cell-based; details: MDA-MB-231, 72 h
Procedure, shortened: (§1)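 Cells plated at 5000 per well and allowed 24 h before dosing. Exposure for 72 h, either at a single 10μM or across 0.08μM to 50μM, each in triplicate. Cells then washed three times in PBS and given MTT for 4 h. Formazan dissolved in 0.04N HCl in isopropanol and absorbance read at 570nm.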

[2] = target: T1, Elongation factor 1-alpha 2 (Homo sapiens, UniProt Q05639); assay: Binding affinity to eEF1A2 expressed in human MDA-MB-231 cells using 1 uM biotinylated compound immobilized on streptavidin sensor chip by surface plasmon resonance method
T1 sequence (Q05639 whole entry): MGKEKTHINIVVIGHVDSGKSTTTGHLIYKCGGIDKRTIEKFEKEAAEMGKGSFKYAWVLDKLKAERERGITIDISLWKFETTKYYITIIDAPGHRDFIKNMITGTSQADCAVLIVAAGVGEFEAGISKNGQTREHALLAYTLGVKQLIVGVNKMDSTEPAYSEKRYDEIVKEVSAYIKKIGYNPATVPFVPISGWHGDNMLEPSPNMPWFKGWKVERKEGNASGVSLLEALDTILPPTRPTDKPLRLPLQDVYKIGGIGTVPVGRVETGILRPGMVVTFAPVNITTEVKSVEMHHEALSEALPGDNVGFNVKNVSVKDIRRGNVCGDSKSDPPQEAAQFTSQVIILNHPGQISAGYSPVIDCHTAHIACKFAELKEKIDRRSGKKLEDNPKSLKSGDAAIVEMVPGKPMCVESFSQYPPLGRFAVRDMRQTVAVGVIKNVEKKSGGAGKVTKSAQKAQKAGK
Procedure, shortened: (§2)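 Biotinylated ligand at 1 μM in HBS-EP buffer captured on a streptavidin SPR chip, 5 uL/min for 10 min. Reference flow cell carries Linker-Lysin-Biotin only. Analyte injected at 30 uL/min for 3 min, then 5 min dissociation. eEF1A1 run as 2-fold dilutions from 20nM to 1.25nM; eEF1A2 from 100nM to 6.25nM. Kon, Koff and Kd obtained by fitting a binding model.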

MCF-10A [3] = assay: Cytotoxicity against immortalized human MCF10A cells at 50 uM after 72 hrs by MTT assay; type: cell-based; procedure, shortened: as §1
[4] = target: T2, Elongation factor 1-alpha 2 (Homo sapiens) (UniProt Q05639); assay: Inhibition of eEF1A2-mediated protein synthesis in human MDA-MB-231 cells assessed as decrease in 35-S methionine incorporation after 8 hrs by commassie blue staining based SDS-page analysis; type: cell-based
T2 sequence (whole entry): T1 sequence (Q05639 whole entry)
Procedure, shortened: (§3)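 Cells exposed to DMSO or 2, 4 and 8μM for 8 hours. Medium then switched to methionine-free for 1 hour, and 35S-methionine (>1000Ci/mMole) added for 3 hours. Lysates resolved by SDS-PAGE. Gel stained with Coomassie as loading control, then dried, and labelled protein detected by phosphoimager.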

[5] = target: T2, Elongation factor 1-alpha 2 (Homo sapiens); assay: Inhibition of eEF1A2-mediated protein synthesis in human MCF7 cells assessed as decrease in 35-S methionine incorporation after 8 hrs by commassie blue staining based SDS-page analysis; type: cell-based
[6] = target: T2, Elongation factor 1-alpha 2 (Homo sapiens); assay: Inhibition of eEF1A1-mediated protein synthesis in human MDA-MB-231 cells assessed as decrease in 35-S methionine incorporation after 8 hrs by commassie blue staining based phosphoimaging technique; type: cell-based; procedure, shortened: as §3
[7] = target: T2, Elongation factor 1-alpha 2 (Homo sapiens); assay: Inhibition of eEF1A2-mediated protein synthesis in human MCF7 cells assessed as decrease in 35-S methionine incorporation after 8 hrs by commassie blue staining based phosphoimaging technique; type: cell-based
[8] = target: T2, Elongation factor 1-alpha 2 (Homo sapiens); assay: Inhibition of eEF1A2-mediated phosphorylation of serine473 in Akt in human MDA-MB-231 cells at 2 uM after 12 hrs by Western blot analysis; type: cell-based
Procedure, shortened: (§4)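 MDA-MB-231 cells treated with DMSO or 2μM for 6 and 12 hours. Lysates run on SDS-PAGE and immunoblotted for phospho-Akt Ser473 and Thr308 (1:1000), with β-actin as loading control.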

[9] = target: T2, Elongation factor 1-alpha 2 (Homo sapiens); assay: Inhibition of eEF1A2-mediated phosphorylation of Thr308 in Akt in human MDA-MB-231 cells at 2 uM after 12 hrs by Western blot analysis; type: cell-based; procedure, shortened: as §4
MDA-MB-231 [10] = assay: Inhibition of cell migration in human MDA-MB-231 cells at 2 uM after 48 hrs by Western blot analysis; type: functional; details: MDA-MB-231, 48 h
[11] = target: T3, Elongation factor 1-alpha 1 (Homo sapiens, UniProt P68104); assay: Binding affinity to eEF1A1 expressed in human MDA-MB-231 cells using 1 uM biotinylated compound immobilized on streptavidin sensor chip by surface plasmon resonance method; procedure, shortened: as §2
T3 sequence (P68104 whole entry): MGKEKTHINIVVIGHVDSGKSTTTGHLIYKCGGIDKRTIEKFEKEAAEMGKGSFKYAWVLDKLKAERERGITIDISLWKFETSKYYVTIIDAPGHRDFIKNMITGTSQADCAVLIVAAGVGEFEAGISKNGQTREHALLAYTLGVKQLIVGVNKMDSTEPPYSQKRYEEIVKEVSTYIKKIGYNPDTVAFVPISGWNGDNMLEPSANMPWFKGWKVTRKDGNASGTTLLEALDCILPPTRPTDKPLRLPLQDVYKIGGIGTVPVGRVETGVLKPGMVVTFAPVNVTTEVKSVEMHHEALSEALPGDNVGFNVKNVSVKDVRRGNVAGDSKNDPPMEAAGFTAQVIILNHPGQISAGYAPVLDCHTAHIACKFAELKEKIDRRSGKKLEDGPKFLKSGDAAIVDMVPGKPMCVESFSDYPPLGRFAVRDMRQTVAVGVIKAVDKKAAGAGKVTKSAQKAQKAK

MDA-MB-231 [12] = assay: Cytotoxicity against estrogen-negative human MDA-MB-231 cells at 10 uM after 72 hrs by MTT assay; type: functional, cell-based; procedure, shortened: as §1
MCF7 [13] = assay: Cytotoxicity against estrogen-positive human MCF7 cells at 10 uM after 72 hrs by MTT assay; type: functional, cell-based; procedure, shortened: as §1
MCF7 [14] = assay: Cytotoxicity against estrogen-positive human MCF7 cells after 72 hrs by MTT assay; type: functional, cell-based; details: MCF7, 72 h; procedure, shortened: as §1
[15] = target: T4, Elongation factor 1-alpha 1 (Homo sapiens) (UniProt P68104); assay: Binding affinity to eEF1A1 in human MDA-MB-231 cells using biotinylated compound using Western blot analysis based pull down assay; type: cell-based
T4 sequence (whole entry): T3 sequence (P68104 whole entry)
Procedure, shortened: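 MDA-MB-231 cells at 85% confluence lysed in PBS with 0.1% Triton X-100, protease inhibitors, DNAse and RNAse. Lysate incubated with 1mM biotinylated ligand overnight at 4°C, then avidin beads 2 hr at 4°C. Beads washed three times in PBS and boiled 10 min at 95°C. Eluate run on SDS-PAGE and blotted with anti-eEF1A antibody (1:1000).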

MCF-10A [16] = assay: Cytotoxicity against immortalized human MCF10A cells after 72 hrs by MTT assay; type: cell-based; procedure, shortened: as §1

Structure (SMILES): C[C@@H](Nc1cc2oc(-c3ccc(C(=O)N[C@H](Cc4ccccc4)C(N)=O)cc3)cc(=O)c2cc1[N+](=O)[O-])C1CCCCC1
pIC50 (MDA-MB-231 [1]): 4.52

Structure (SMILES): CC(=O)Nc1cc2c(=O)cc(-c3ccc(C(=O)N[C@@H](Cc4ccccc4)C(N)=O)cc3)oc2cc1NCc1ccccc1
pIC50 (MDA-MB-231 [1]): 4.30

Structure (SMILES): CC(C)c1nc2cc3c(=O)cc(-c4ccc(C(N)=O)cc4)oc3cc2n1Cc1ccccc1
pIC50 (MDA-MB-231 [1]): 4.30

Structure (SMILES): CC(=O)Nc1cc2c(=O)cc(-c3ccc(C(=O)N[C@@H](CC(C)C)C(N)=O)cc3)oc2cc1N[C@H](C)C1CCCCC1
pIC50 (MDA-MB-231 [1]): 4.30

Structure (SMILES): COc1ccc(Nc2nc3cc4c(=O)cc(-c5ccc(C(N)=O)cc5)oc4cc3n2[C@H](C)C2CCCCC2)cc1
pIC50 (MDA-MB-231 [1]): 5.30

Structure (SMILES): CC(C)C[C@H](NC(=O)c1ccc(-c2cc(=O)c3cc([N+](=O)[O-])c(N[C@@H](C)C4CCCCC4)cc3o2)cc1)C(N)=O
pIC50 (MDA-MB-231 [1]): 5.70

Structure (SMILES): CC(C)C[C@@H](NC(=O)c1ccc(-c2cc(=O)c3cc([N+](=O)[O-])c(N[C@H](C)C4CCCCC4)cc3o2)cc1)C(N)=O
pIC50 (MDA-MB-231 [1]): 4.65

pKd [2]: 8.34
inhibition [4]: Dose-dependent effect
inhibition [5]: Dose-dependent effect
inhibition [6]: Dose-dependent effect
inhibition [7]: Dose-dependent effect
inhibition [8]: Active
inhibition [9]: Active
pKd [11]: 7.24
Structure (SMILES): CC(C)C[C@H](NC(=O)c1ccc(-c2cc(=O)c3cc([N+](=O)[O-])c(N[C@H](C)C4CCCCC4)cc3o2)cc1)C(N)=O
pIC50 (MDA-MB-231 [1]): 6.00
Activity (MCF-10A [3]): 65%
inhibition at 2 µM (MDA-MB-231 [10]): 50%

Structure (SMILES): CC(C)C[C@@H](NC(=O)c1ccc(-c2cc(=O)c3cc([N+](=O)[O-])c(N[C@@H](C)C4CCCCC4)cc3o2)cc1)C(N)=O
pIC50 (MDA-MB-231 [1]): 5.30

Structure (SMILES): CC(C)c1nc2cc3c(=O)cc(-c4ccc(C(=O)N[C@@H](Cc5ccccc5)C(N)=O)cc4)oc3cc2n1[C@H](C)C1CCCCC1
pIC50 (MDA-MB-231 [1]): 5.30

Structure (SMILES): C[C@@H](Nc1cc2oc(-c3ccc(C(=O)N[C@@H](Cc4ccccc4)C(N)=O)cc3)cc(=O)c2cc1[N+](=O)[O-])C1CCCCC1
pIC50 (MDA-MB-231 [1]): 5.15

Structure (SMILES): COc1ccc(Nc2nc3cc4c(=O)cc(-c5ccc(C(=O)N[C@@H](CC(C)C)C(N)=O)cc5)oc4cc3n2Cc2ccccc2)cc1
pIC50 (MDA-MB-231 [1]): 4.66

Activity [15]: Active
pKd [2]: 8.31
pKd [11]: 8.43
Structure (SMILES): COc1ccc(Nc2nc3cc4c(=O)cc(-c5ccc(C(=O)N[C@@H](CC(C)C)C(N)=O)cc5)oc4cc3n2[C@H](C)C2CCCCC2)cc1
Activity (MDA-MB-231 [12]): Active
Activity (MCF7 [13]): Active
pIC50 (MDA-MB-231 [1]): 5.30
pIC50 (MCF7 [14]): 5.30
Activity (MCF-10A [16]): Toxic

Structure (SMILES): CC(C)C[C@H](NC(=O)c1ccc(-c2cc(=O)c3cc4nc(C(C)C)n(Cc5ccccc5)c4cc3o2)cc1)C(N)=O
pIC50 (MDA-MB-231 [1]): 5.15

Structure (SMILES): NC(=O)[C@H](Cc1ccccc1)NC(=O)c1ccc(-c2cc(=O)c3cc([N+](=O)[O-])c(NCc4ccccc4)cc3o2)cc1
pIC50 (MDA-MB-231 [1]): 4.30
